Laboratory results as given in ChEMBL document CHEMBL3259533, “A new convenient synthetic method and preliminary pharmacological characterization of triazinediones as prokineticin receptor antagonists” (Eur J Med Chem, 2014).
Active and inactive are the calls of the source. The rule behind the calls is not given here.

Columns and labels:
Mus musculus [1] = assay: Analgesic activity in C57Bl/6 mouse assessed as changes in basal thermal sensitivity up to 120 pmol administered as intraplantar route at 48 degC after 15 to 180 mins; format: functional, organism-based
Procedure, shortened: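 Male C57Bl/6 mice (25–30 g), trained in paw-immersion test the preceding week. Compound in saline, 20 µl intraplantar, up to 120 pmol. Hind paw dipped in 48 °C water; withdrawal latency measured three times at 15–180 min post-dose versus baseline (mean of last three pre-dose readings). Result as % change from baseline; 5 mice per dose.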

Mus musculus [2] = assay: Analgesic activity in C57Bl/6 mouse assessed as inhibition of Bv8-induced decrease in latencies to paw withdrawal administered as intraplantar route at 48 degC after 15 to 180 mins; format: functional, organism-based
Procedure, shortened: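 Male C57Bl/6 mice (25–30 g), trained the preceding week. Antagonist in saline, 20 µl intraplantar, 5 min before Bv8 (63 fmol i.pl. in saline). Paw withdrawal latency from 48 °C water measured in triplicate at 15–180 min; %ΔNT = 100×(NTts−NTB)/NTB. Separate group of 5 mice per dose; EC50 with 95% confidence intervals from dose–response curves.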

Structure (SMILES): COc1ccc(Cn2c(NCCNC(=N)N)nc(=O)n(Cc3ccc(Cl)cc3)c2=O)cc1
- Activity (Mus musculus [1]): inactive
- EC50 (Mus musculus [2]): 4 pmol

Structure (SMILES): COc1ccc(Cn2c(NCCNC(=N)N)nc(=O)n(Cc3ccc(C)cc3)c2=O)cc1
- Activity (Mus musculus [1]): inactive
- EC50 (Mus musculus [2]): 4.4 pmol

Structure (SMILES): COc1ccc(Cn2c(NCCNC(=N)N)nc(=O)n(Cc3ccc([N+](=O)[O-])cc3)c2=O)cc1
- Activity (Mus musculus [1]): inactive
- EC50 (Mus musculus [2]): 48 pmol

Structure (SMILES): COc1ccc(Cn2c(=O)nc(NCCNC(=N)N)n(Cc3ccc(C(F)(F)F)cc3)c2=O)cc1
- Activity (Mus musculus [1]): inactive
- EC50 (Mus musculus [2]): 48 pmol

Structure (SMILES): COc1ccc(Cn2c(=O)nc(NCCNC(=N)N)n(Cc3ccc(F)cc3)c2=O)cc1
- Activity (Mus musculus [1]): inactive
- EC50 (Mus musculus [2]): 36 pmol

Structure (SMILES): COc1ccc(Cn2c(=O)nc(NCCNC(=N)N)n(Cc3ccc(Cl)c(Cl)c3)c2=O)cc1
- Activity (Mus musculus [1]): inactive
- EC50 (Mus musculus [2]): 4.5 pmol

Structure (SMILES): Cc1ccc(Cn2c(NCCNC(=N)N)nc(=O)n(Cc3ccc(C(F)(F)F)cc3)c2=O)cc1
- Activity (Mus musculus [1]): inactive
- EC50 (Mus musculus [2]): 0.033 pmol

Structure (SMILES): COc1ccc(Cn2c(NCCNC(=N)N)nc(=O)n(Cc3ccc(Br)cc3)c2=O)cc1
- Activity (Mus musculus [1]): inactive
- EC50 (Mus musculus [2]): 0.36 pmol

Structure (SMILES): CCc1ccc(Cn2c(=O)nc(NCCNC(=N)N)n(Cc3ccc(OC)cc3)c2=O)cc1
- Activity (Mus musculus [1]): inactive
- EC50 (Mus musculus [2]): 5.8 pmol

Structure (SMILES): COc1ccc(Cn2c(NCCNC(=N)N)nc(=O)n(Cc3ccc4c(c3)OCO4)c2=O)cc1
- Activity (Mus musculus [1]): inactive
- EC50 (Mus musculus [2]): 39 pmol

Structure (SMILES): COc1ccc(Cn2c(NCCNC(=N)N)nc(=O)n(Cc3ccc(C(F)(F)F)cc3)c2=O)cc1
- Activity (Mus musculus [1]): inactive
- EC50 (Mus musculus [2]): 51 pmol

Structure (SMILES): COc1ccc(Cn2c(NCCNC(=N)N)nc(=O)n(Cc3ccc(OC)cc3)c2=O)cc1
- Activity (Mus musculus [1]): inactive

Structure (SMILES): COc1ccc(Cn2c(=O)nc(NCCNC(=N)N)n(Cc3ccccc3)c2=O)cc1
- Activity (Mus musculus [1]): inactive
- EC50 (Mus musculus [2]): 63 pmol

Structure (SMILES): COc1ccc(Cn2c(NCCNC(=N)N)nc(=O)n(Cc3ccc(I)cc3)c2=O)cc1
- Activity (Mus musculus [1]): inactive
- EC50 (Mus musculus [2]): 51 pmol

Structure (SMILES): Cc1ccc(Cn2c(=O)nc(NCCNC(=N)N)n(Cc3ccc(Cl)c(Cl)c3)c2=O)cc1
- Activity (Mus musculus [1]): inactive
- EC50 (Mus musculus [2]): 5.1 pmol

Structure (SMILES): COc1ccc(Cn2c(=O)nc(NCCNC(=N)N)n(Cc3ccc(Cl)cc3)c2=O)cc1
- Activity (Mus musculus [1]): inactive
- EC50 (Mus musculus [2]): 4.4 pmol

Structure (SMILES): COc1ccc(Cn2c(NCCNC(=N)N)nc(=O)n(Cc3ccc(F)cc3)c2=O)cc1
- Activity (Mus musculus [1]): inactive
- EC50 (Mus musculus [2]): 0.31 pmol

Structure (SMILES): COc1ccc(Cn2c(=O)nc(NCCNC(=N)N)n(Cc3ccc(I)cc3)c2=O)cc1
- Activity (Mus musculus [1]): inactive
- EC50 (Mus musculus [2]): 39 pmol

Structure (SMILES): COc1ccc(Cn2c(=O)nc(NCCNC(=N)N)n(Cc3ccc(Br)cc3)c2=O)cc1
- Activity (Mus musculus [1]): inactive
- EC50 (Mus musculus [2]): 4.3 pmol

Structure (SMILES): COc1ccc(Cn2c(=O)nc(NCCNC(=N)N)n(Cc3ccc(C)cc3)c2=O)cc1
- Activity (Mus musculus [1]): inactive
- EC50 (Mus musculus [2]): 4.5 pmol
